ChEMBL document CHEMBL4028881, “Synthesis, Pharmacology, and Molecular Docking Studies on 6-Desoxo-N-methylmorphinans as Potent μ-Opioid Receptor Agonists” (J Med Chem, 2017)

Experiments:
Mus musculus = assay: Potency index, ratio of moprhine ED50 for antinociceptive activity in sc dosed […] mouse to compound ED50 for antinociceptive activity in sc dosed CD1 mouse; format: functional
[1] = molecular target: Mu-type opioid receptor (Homo sapiens) (UniProt P35372); assay: Agonist activity at recombinant human MOR expressed in CHO cell membranes after 60 mins by [35S]GTPgammaS binding assay; format: functional
Procedure, shortened: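 [35S]GTPγS binding stimulated by ligand in membranes from CHO cells stably expressing human MOR. Values are mean ± SEM of at least three independent experiments.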

[2] = molecular target: Mu-type opioid receptor (Homo sapiens) (UniProt P35372); assay: Displacement of [3H]-DAMGO from recombinant human MOR expressed in CHO cell membranes after 60 mins by liquid scintillation counting
Procedure, shortened: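 Competition binding on membranes from CHO cells stably transfected with recombinant human MOR. Affinity is reported as Ki. Values are mean ± SEM of at least three independent experiments.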

Homo sapiens = species: Homo sapiens; assay: Selectivity ratio of Ki for recombinant human DOR expressed in CHO cell membranes to Ki for recombinant human MOR expressed in CHO cell membranes; format: cell-based

Sequence of Mu-type opioid receptor (Homo sapiens) (P35372 whole entry): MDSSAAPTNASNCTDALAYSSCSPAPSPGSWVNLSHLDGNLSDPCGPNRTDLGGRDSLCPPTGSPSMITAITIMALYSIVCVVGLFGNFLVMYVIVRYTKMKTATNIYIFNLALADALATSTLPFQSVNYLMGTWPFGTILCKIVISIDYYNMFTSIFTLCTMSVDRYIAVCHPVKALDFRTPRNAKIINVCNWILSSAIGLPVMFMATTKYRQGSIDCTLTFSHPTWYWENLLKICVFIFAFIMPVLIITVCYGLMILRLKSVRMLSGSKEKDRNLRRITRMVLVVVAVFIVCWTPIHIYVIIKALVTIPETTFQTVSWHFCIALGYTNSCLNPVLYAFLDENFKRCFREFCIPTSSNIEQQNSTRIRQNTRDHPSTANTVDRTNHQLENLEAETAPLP

CN1CC[C@]23c4c5ccc(O)c4O[C@H]2C(=O)CC[C@@]3(OCc2ccccc2)[C@H]1C5
Ratio ED50 (Mus musculus): <=1020
Activity [1]: Dose-dependent effect
inhibition [2]: Dose-dependent effect

CO[C@@]12CCC(=O)[C@]3(C)Oc4c(O)ccc5c4[C@@]31CCN(C)[C@@H]2C5
Ratio ED50 (Mus musculus): <=1020
Activity [1]: Dose-dependent effect
inhibition [2]: Dose-dependent effect

CO[C@@]12CCC(=O)[C@@H]3Oc4c(O)ccc5c4[C@@]31CCN(C)[C@@H]2C5
Ratio ED50 (Mus musculus): <=1020
Activity [1]: Dose-dependent effect
inhibition [2]: Dose-dependent effect

CO[C@@]12CCC[C@@H]3Oc4c(O)ccc5c4[C@@]31CCN(C)[C@@H]2C5
Ratio ED50 (Mus musculus): <=1020
Activity [1]: Dose-dependent effect
inhibition [2]: Dose-dependent effect

CN1CC[C@]23c4c5ccc(O)c4O[C@H]2CCC[C@@]3(OCc2ccccc2)[C@H]1C5
Ratio Ki (Homo sapiens): 21
Ratio ED50 (Mus musculus): <=1020
Activity [1]: Dose-dependent effect
inhibition [2]: Dose-dependent effect

CN1CC[C@]23c4c5ccc(O)c4O[C@H]2CCC[C@@]3(O)[C@H]1C5
Ratio ED50 (Mus musculus): <=1020
Activity [1]: Dose-dependent effect
inhibition [2]: Dose-dependent effect

CO[C@@]12CCC[C@]3(C)Oc4c(O)ccc5c4[C@@]31CCN(C)[C@@H]2C5
Ratio ED50 (Mus musculus): <=1020
